Assay results as given in ChEMBL document CHEMBL4680114, “Optimization of Potent and Selective Ataxia Telangiectasia-Mutated Inhibitors Suitable for a Proof-of-Concept Study in Huntington's Disease Models” (J Med Chem, 2019).
≈ marks a conversion by molar mass, not a printed value.

Tests used:
[1] = Kinetic solubility in pH 7.4 PBS buffer by LC-UV assay; assay type: physicochemical; settings: read-out: Kinetic_solubility
Method in brief: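 Compound from a 10 mM DMSO stock diluted to a nominal 200 µM in 0.1 M potassium phosphate/0.8% NaCl pH 7.4 (2% DMSO final), n=2. Shaken 2 h at room temperature, then filtered. Filtrate quantified by LC-UV against 200 µM and 10 µM DMSO standards, with MS peak confirmation.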

[2] = AUC/dose in C57BL/6J mouse plasma at 3 mg/kg, iv administered as single dose by LC-MS/MS analysis; assay type: ADME, organism-based; settings: in vivo
Method in brief: (§1)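 Male C57BL/6 mice, single intravenous dose as solution in 10:50:40 DMSO:PEG400:H2O (5 mL/kg). Plasma by cardiac puncture and brain collected at set times, n=3 per time point. LC-MS/MS quantitation with diclofenac IS. Composite non-compartmental parameters from mean concentrations; C0 back-extrapolated from first two points; kel from at least last three concentrations; AUC dose-normalized.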

[3] = AUC/dose in C57BL/6J mouse brain at 3 mg/kg, iv administered as single dose by LC-MS/MS analysis; assay type: ADME, organism-based; settings: in vivo; method in brief: as §1
[4] = Volume of distribution at steady state in C57BL/6J mouse at 3 mg/kg, iv administered as single dose by LC-MS/MS analysis; assay type: ADME, organism-based; settings: in vivo, read-out: Vdss
Method in brief: (§2)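 Male mice given a single iv dose of 3 mg/kg in 10:50:40 DMSO:PEG400:H2O (5 mL/kg). Plasma (cardiac puncture) and brain collected, n=3 per time point, and measured by LC-MS/MS. Non-compartmental parameters from mean concentrations, with C0 back-extrapolated; AUC by linear trapezoidal method, dose-normalised.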

[5] = Ratio of AUC/dose in brain to plasma of C57BL/6J mouse at 3 mg/kg, iv administered as single dose by LC-MS/MS analysis; assay type: ADME, organism-based; settings: brain and plasma, read-out: BPR; method in brief: as §2
[6] = Unbound brain-to-plasma concentration ratio in C57BL/6J mouse at 3 mg/kg, iv administered as single dose by LC-MS/MS analysis; assay type: ADME, organism-based; settings: brain and plasma, read-out: K(p,uu,brain)
[7] = AUC/dose in C57BL/6J mouse plasma at 10 mg/kg, po by LC-MS/MS analysis; assay type: ADME, organism-based; settings: in vivo
Method in brief: (§3)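 Male C57BL/6 mice, single oral dose as fine suspension in 10% or 20% hydroxypropyl-beta-cyclodextrin in water (10 mL/kg). Terminal cardiac-puncture plasma and saline-rinsed brain, n=3 per time point; brain homogenized in acetonitrile:water 3:1. LC-MS/MS with diclofenac IS; LLOQ 6 nM plasma, 21 nM brain. Composite non-compartmental analysis of mean concentrations; AUC normalized to actual dose.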

[8] = Oral bioavailability in C57BL/6J mouse plasma at 10 mg/kg by LC-MS/MS analysis; assay type: ADME, organism-based
Method in brief: (§4)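 Male mice given a single oral dose of 10, 30 or 100 mg/kg as a fine suspension in 10% or 20% hydroxypropyl-β-cyclodextrin (10 mL/kg). Plasma and brain collected (n=3/time point) and measured by LC-MS/MS. Non-compartmental analysis on mean concentrations; AUC dose-normalised. %F = normalised po AUCinf / normalised iv AUCinf.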

[9] = Cmax/dose in C57BL/6J mouse plasma at 10 mg/kg, po by LC-MS/MS analysis; assay type: ADME, organism-based; settings: in vivo; method in brief: as §3
[10] = Tmax in C57BL/6J mouse plasma at 10 mg/kg, po by LC-MS/MS analysis; assay type: ADME, organism-based; method in brief: as §4
[11] = AUC/dose in C57BL/6J mouse plasma at 30 mg/kg, po by LC-MS/MS analysis; assay type: ADME, organism-based; settings: in vivo; method in brief: as §3
[12] = Oral bioavailability in C57BL/6J mouse plasma at 30 mg/kg by LC-MS/MS analysis; assay type: ADME, organism-based; method in brief: as §4
[13] = Cmax/dose in C57BL/6J mouse plasma at 30 mg/kg, po by LC-MS/MS analysis; assay type: ADME, organism-based; settings: in vivo; method in brief: as §3
[14] = Tmax in C57BL/6J mouse plasma at 30 mg/kg, po by LC-MS/MS analysis; assay type: ADME, organism-based; method in brief: as §4
[15] = AUC/dose in C57BL/6J mouse plasma at 100 mg/kg, po by LC-MS/MS analysis; assay type: ADME, organism-based; settings: in vivo; method in brief: as §3
[16] = Oral bioavailability in C57BL/6J mouse plasma at 100 mg/kg by LC-MS/MS analysis; assay type: ADME, organism-based; method in brief: as §4
[17] = Cmax/dose in C57BL/6J mouse plasma at 100 mg/kg, po by LC-MS/MS analysis; assay type: ADME, organism-based; settings: in vivo; method in brief: as §3
[18] = Tmax in C57BL/6J mouse plasma at 100 mg/kg, po by LC-MS/MS analysis; assay type: ADME, organism-based; method in brief: as §4
[19] = AUC/dose in C57BL/6J mouse brain at 10 mg/kg, po by LC-MS/MS analysis; assay type: ADME, organism-based; settings: in vivo; method in brief: as §3
[20] = Cmax/dose in C57BL/6J mouse brain at 10 mg/kg, po by LC-MS/MS analysis; assay type: ADME, organism-based; settings: in vivo; method in brief: as §3
[21] = Tmax in C57BL/6J mouse brain at 10 mg/kg, po by LC-MS/MS analysis; assay type: ADME, organism-based; method in brief: as §4
[22] = Ratio of AUC/dose in brain to plasma of C57BL/6J mouse at 10 mg/kg, po administered as single dose by LC-MS/MS analysis; assay type: ADME, organism-based; settings: brain and plasma, read-out: BPR; method in brief: as §4
[23] = Unbound brain-to-plasma concentration ratio in C57BL/6J mouse at 10 mg/kg, po administered as single dose by LC-MS/MS analysis; assay type: ADME, organism-based; settings: brain and plasma, read-out: K(p,uu,brain)
[24] = AUC/dose in C57BL/6J mouse brain at 30 mg/kg, po by LC-MS/MS analysis; assay type: ADME, organism-based; settings: in vivo; method in brief: as §3
[25] = Cmax/dose in C57BL/6J mouse brain at 30 mg/kg, po by LC-MS/MS analysis; assay type: ADME, organism-based; settings: in vivo; method in brief: as §3
[26] = Tmax in C57BL/6J mouse brain at 30 mg/kg, po by LC-MS/MS analysis; assay type: ADME, organism-based; method in brief: as §4
[27] = Ratio of AUC/dose in brain to plasma of C57BL/6J mouse at 30 mg/kg, po administered as single dose by LC-MS/MS analysis; assay type: ADME, organism-based; settings: brain and plasma, read-out: BPR; method in brief: as §4
[28] = Unbound brain-to-plasma concentration ratio in C57BL/6J mouse at 30 mg/kg, po administered as single dose by LC-MS/MS analysis; assay type: ADME, organism-based; settings: brain and plasma, read-out: K(p,uu,brain)
[29] = AUC/dose in C57BL/6J mouse brain at 100 mg/kg, po by LC-MS/MS analysis; assay type: ADME, organism-based; settings: in vivo; method in brief: as §3
[30] = Cmax/dose in C57BL/6J mouse brain at 100 mg/kg, po by LC-MS/MS analysis; assay type: ADME, organism-based; settings: in vivo; method in brief: as §3
[31] = Tmax in C57BL/6J mouse brain at 100 mg/kg, po by LC-MS/MS analysis; assay type: ADME, organism-based; method in brief: as §4
[32] = Ratio of AUC/dose in brain to plasma of C57BL/6J mouse at 100 mg/kg, po administered as single dose by LC-MS/MS analysis; assay type: ADME, organism-based; settings: brain and plasma, read-out: BPR; method in brief: as §4
[33] = Unbound brain-to-plasma concentration ratio in C57BL/6J mouse at 100 mg/kg, po administered as single dose by LC-MS/MS analysis; assay type: ADME, organism-based; settings: brain and plasma, read-out: K(p,uu,brain)

solubility kinetic [1]: 11 µg/mL (≈ 27 µM)
AUC/dose [2]: 2700 nM·kg·h/mg
AUC/dose [3]: 3500 nM·kg·h/mg
Vd [4]: 1.6 L/kg
Kp [5]: 1.3
Kp uu [6]: 0.44
AUC/dose [7]: 2400 nM·kg·h/mg
bioavailability [8]: 89%
Cmax/dose [9]: 850 nM·kg/mg
Tmax [10]: 60 min
AUC/dose [11]: 3000 nM·kg·h/mg
bioavailability [12]: 111%
Cmax/dose [13]: 890 nM·kg/mg
Tmax [14]: 15 min
AUC/dose [15]: 1800 nM·kg·h/mg
bioavailability [16]: 67%
Cmax/dose [17]: 450 nM·kg/mg
Tmax [18]: 15 min
AUC/dose [19]: 3200 nM·kg·h/mg
Cmax/dose [20]: 950 nM·kg/mg
Tmax [21]: 60 min
Kp [22]: 1.3
Kp uu [23]: 0.45
AUC/dose [24]: 3300 nM·kg·h/mg
Cmax/dose [25]: 880 nM·kg/mg
Tmax [26]: 30 min
Kp [27]: 1.1
Kp uu [28]: 0.37
AUC/dose [29]: 2600 nM·kg·h/mg
Cmax/dose [30]: 850 nM·kg/mg
Tmax [31]: 60 min
Kp [32]: 1.4
Kp uu [33]: 0.49
SMILES: COc1ccc2c(c1)Cc1cccc(-c3cc(=O)cc(N4CCOCC4)o3)c1S2
